Source: PubChem
Compounds with a hit are over-represented: about 1.6% of the library has one in this group of screens.
Neddyl block = blocks human cullin neddylation | TR-FRET cullin neddylation, biochemical | P61081+Q13564 | 360,000 compounds, 0.58% hits | inhibition, % at 25 µM; in the data active = inhibition above about 36%
H9c2 protect = modulators protecting cardiomyocytes from myocardial damage. H9c2 cardiomyocytes, H2O2 injury protection, ATPLite, 2 h. protection from H2O2 cell death, % at 20 µM. 360,000 compounds, 0.63% hits;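 active = compounds giving at least 50% protection of heart cells from peroxide-induced death in the single-dose screen, raw or plate-pattern-corrected value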;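 note: 0% = DMSO wells with peroxide and 100% = DMSO wells without peroxide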
ARFGAP1 inhibitor = rat ARFGAP1 inhibition; Q62848; Arfgap1-stimulated ARF1 GTP hydrolysis, GDP FP detection; 360,000 compounds, 0.26% hits; inhibition, % at 16.5 µM;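 active = inhibition above a per-plate limit, mean inhibition of low control wells plus 3 SD, cut at about 25% in these data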;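 note: 0% = DMSO wells with enzyme and 100% = wells lacking Arfgap1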
Target sequence (Q62848 1-136 limits assumed): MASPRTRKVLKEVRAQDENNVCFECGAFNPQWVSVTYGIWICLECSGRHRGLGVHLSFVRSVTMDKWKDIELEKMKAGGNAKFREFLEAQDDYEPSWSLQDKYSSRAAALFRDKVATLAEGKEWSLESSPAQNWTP
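material = rat Arfgap1 catalytic domain, aa 1-136 | also added = human ARF1(Δ1-17)-GTP substrate | compound dosing = one concentration, 16.5 µM, DMSO 1.26% | times = GTP hydrolysis reaction 2 h at 25 °C | measured by = FP, GDP Alexa 633 tracer displaced from anti-GDP antibody, 620/688 nm | evaluation = percent inhibition of Arfgap1-stimulated GTP hydrolysis | replication = single well per compound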
ASAP1 GAP inh = ASAP1 ArfGAP inhibition | ASAP1-stimulated ARF1 GTP hydrolysis, GDP FP detection | 360,000 compounds, 0.19% hits | Q9ULH1 | inhibition, % at 16.5 µM | AID 624377; in the data active = inhibition above about 25%;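 note: 0% = vehicle with enzyme and substrate and 100% = no enzyme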
Target sequence (Q9ULH1 325-724 limits assumed): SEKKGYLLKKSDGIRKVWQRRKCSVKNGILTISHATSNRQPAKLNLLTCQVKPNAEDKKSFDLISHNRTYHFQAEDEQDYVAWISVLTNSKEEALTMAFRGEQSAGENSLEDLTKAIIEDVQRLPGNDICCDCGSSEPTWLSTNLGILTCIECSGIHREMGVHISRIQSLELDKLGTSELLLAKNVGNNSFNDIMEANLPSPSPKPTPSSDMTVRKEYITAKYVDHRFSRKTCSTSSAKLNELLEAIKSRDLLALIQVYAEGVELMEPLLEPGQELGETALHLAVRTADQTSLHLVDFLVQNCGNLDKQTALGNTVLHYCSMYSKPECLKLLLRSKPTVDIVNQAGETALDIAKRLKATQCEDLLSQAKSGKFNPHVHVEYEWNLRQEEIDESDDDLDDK
* marks the source's active call; other numbers are inactive results; · = not tested or not shown.

SMILES	Neddyl block	H9c2 protect	ARFGAP1 inhibitor	ASAP1 GAP inh
CC(=O)Oc1ccc(Cn2c(C)c(C(=O)NCc3cccc(C(F)(F)F)c3)sc2=O)cc1	1	-4	3	9
COC(=O)c1cc2c(c3c4ccccc4n(S(=O)(=O)c4ccc(OC)cc4)c13)C(=O)N(C)C2	·	·	13	1
CC1CC(=O)c2cnc(Nc3ccccc3)nc2C1 (stereo not drawn)	38*	-10	-4	-13
O=c1oc(-c2ccco2)nc2c1cnn2-c1ccccc1	-4	51*	-7	-6
Cc1ccc([C@H]2C[C@]34CN(Cc5ccccc5)S(=O)(=O)[C@H]3C[C@H]2O4)cc1	·	·	8	18
O=C(/C=C/c1ccc(Cl)c([N+](=O)[O-])c1)Nc1ccc(NC(=O)c2ccco2)cc1	36	24	7	12
NS(=O)(=O)c1ccc(S(=O)(=O)N2CCCC2)cc1	8	4	8	5
COC(=O)[C@]12C[C@H](CC(=O)NCc3ccccc3)C(=O)N(Cc3ccc4c(c3)OCO4)C1=C[C@H](COCc1ccccc1)O[C@@H]2C	·	·	-3	-2
CC(C)(C)c1cc(C(=O)N/N=C/c2ccccc2O)n(-c2ccccc2)n1	·	51*	13	3
O=C(/C=C/c1ccc(Cl)c([N+](=O)[O-])c1)Nc1cccnc1	-31	50*	0	-1
CC(=O)Nc1ccc(S(=O)(=O)Nc2nc3ccccc3nc2Nc2cccc(O)c2)cc1	46*	2	11	15
Cn1c(=O)n(CCc2ccccc2)c(=O)c2c1nc1n2CCCN1CCc1ccccc1	5	106*	11	4
CN1CCCCC(NC(=O)C2CCCCC2)C1=O (stereo not drawn)	·	·	14	12
CC(=O)N1CCN(c2ccc(NC(=O)c3cccc(OCc4ccccc4)c3)cc2)CC1	31	8	7	10
COC(=O)c1ccc2nc(-c3ccccc3)c(Cc3ccccc3OC)n2c1	25	1	3	11
O=c1c2ccccc2nc2c3ccccc3c(NCCO)nn12	·	58*	-8	-1
Nc1[nH]c(C(=O)c2ccc(Br)cc2)c(-c2ccc(Cl)cc2[N+](=O)[O-])c1C(=O)NCCc1c[nH]c2ccccc12	·	·	14	7
Cc1onc(-c2ccccc2)c1C(=O)NC(=S)NNC(=O)c1ccc(O)cc1O	6	51*	2	1
CCOc1ccc2nc(NC(=O)CN3CCC(n4nnc5cc(F)ccc54)CC3)sc2c1	-3	70*	0	0
Cc1ccc(Oc2ccc(S(=O)(=O)N3CCOCC3)cc2C(N)=O)c(-n2nc3ccccc3n2)c1	38*	11	4	7
CCN(CC)CCNC(=O)CCc1n[nH]c(=O)c2ccccc12	-2	81*	-7	-6
CCNC(=O)COC(=O)c1cc(-c2ccc(OC)cc2)nc2ccccc12	57*	-4	-7	-9
COC1=CC(=O)c2c(ccc3ncnc(N)c23)C1=O	-39	-14	14	23
CCCS(=O)(=O)Nc1cccc(-c2nc3cccnc3s2)c1	24	0	-5	8
Cc1cc(=O)oc2cc(OCC(=O)NCCc3c[nH]c4ccc(F)cc34)ccc12	27	-3	-8	1
SMILES	Neddyl block	H9c2 protect	ARFGAP1 inhibitor	ASAP1 GAP inh
COc1ccc(/C=N/Nc2cc(C)nc3c(C)cccc23)cc1	52*	-19	14	22
COc1ccccc1NC(=O)COc1ccc(C(=O)OCC(=O)NC(C)(C)C)cc1OC	2	59*	-4	-1
O=C(NCc1ccccc1)[C@H]1CCCN1C(=O)[C@H]1CCCN1C(=O)N1CCCCC1	·	·	-2	-10
C[C@@H]1CCCCO[C@@H](CN(C)C(=O)CCC(F)(F)F)[C@@H](C)CN([C@H](C)CO)C(=O)c2cc(N(C)C)ccc2O1	5	6	-5	4
Cc1ccc(NC2=C/C(=N/S(=O)(=O)c3cccs3)c3ccccc3C2=O)cc1	-16	-18	7	33*
COc1ccc(OC)c(NC(=O)C2(C)CCN2Cc2ccc(OC)c3ccccc23)c1 (stereo not drawn)	-2	-2	-9	-12
Oc1ccc(Cl)cc1/C=N/c1nccs1	8	16	-2	-9
C[C@H]1CCCCO[C@H](CN(C)Cc2ccccc2)[C@@H](C)CN([C@@H](C)CO)C(=O)c2cc(NC(=O)CCC(F)(F)F)ccc2O1	-3	-5	-4	8
O=C(N/N=C/c1cccc2nccnc12)c1ccncc1	-7	65*	12	9
C=CCn1c(O)c(N=NC(=S)Nc2ccc(OC)cc2)c2ccccc21	-33	56*	1	5
CC(C)CCN(C)[C@H]1C[C@H]2c3[nH]c4ccccc4c3CCN2C[C@H]1[C@H](C)O	·	·	-5	-11
COc1ccccc1Cc1c(-c2ccc(F)cc2)nc2cc(C)c(Br)c(C)n12	-14	·	11	6
O=C(NCc1ccccc1)[C@H]1CCCN1C(=O)[C@H]1CCCN1C(=O)C1CCCCC1	·	·	2	-1
Cc1ccc(-c2cc(NC(=O)Cc3c[nH]c4ccccc34)ccc2N(C)c2cccnc2)cc1	·	·	14	-3
CCOc1cc(N2CCC(O)CC2)ccc1Nc1ncc2c(n1)N(C)c1ccccc1C(=O)N2C	·	·	-13	8
COc1ccc(Nc2nc(OC)nc(OC)n2)cc1	6	5	-18	1
Cn1ncc(Cl)c1C(=O)N/N=C/c1ccccn1	-6	51*	3	4
CCOC(=O)C1CCN(c2nc(C)cc(C)c2C#N)CC1	·	-2	6	-5
CCOC(=O)Cc1c(C)nc2cc(-c3ccc(Cl)cc3)[nH]n2c1=O	9	-4	7	-15
CN(Cc1ccc(F)cc1)C(=O)C(Cc1ccccc1)NC(=O)c1ccccc1 (stereo not drawn)	-1	46	-8	5
Oc1ccc(N=Nc2cccc(Cl)c2)cc1C=Nc1ccc(N2CCOCC2)cc1	4	66*	-3	10
C#CCN1CC(COCCCC)Oc2cccc(F)c2S1(=O)=O (stereo not drawn)	·	·	19	5
CCOc1ccccc1NC(=O)Cn1[nH]c(=O)c2ccccc2c1=O	-11	12	·	·
N#C/C(=C\Nc1ccc2c(c1)OCCO2)c1nc2ccccc2[nH]1	-4	82*	0	5
O=C(CSc1ccc2ccccc2n1)N/N=C/c1ccccc1O	7	55*	1	1
CCc1ccc(NC(=O)CSc2ccc(-c3ccccn3)nn2)cc1	-49	50*	6	7
CCNC(=O)/C(C#N)=C/c1c(N(Cc2ccccc2)Cc2ccccc2)nc2ccccn2c1=O	10	73*	-2	-2
CCN1C(=O)c2cccc3c(S(=O)(=O)N(C(C)=O)c4ccc(OC(C)=O)cc4)ccc1c23	63*	24	-4	3
